In ChEMBL document CHEMBL3085741, “Structure-activity relationships and molecular modeling of sphingosine kinase inhibitors” (J Med Chem, 2013):
The source made the active and inactive calls. The rule behind the calls is not given here.

How the values were obtained:
Sphingosine kinase 1 [1] = biological target: T1, Sphingosine kinase 1 (Homo sapiens, UniProt Q9NYA1); assay: Inhibition of recombinant sphingosine kinase 1 (unknown origin) expressed in HEK293 cells using sphingosine as substrate at 50 uM after 30 mins relative to control in presence of [gamma32P]-ATP
T1 sequence (Q9NYA1 whole entry): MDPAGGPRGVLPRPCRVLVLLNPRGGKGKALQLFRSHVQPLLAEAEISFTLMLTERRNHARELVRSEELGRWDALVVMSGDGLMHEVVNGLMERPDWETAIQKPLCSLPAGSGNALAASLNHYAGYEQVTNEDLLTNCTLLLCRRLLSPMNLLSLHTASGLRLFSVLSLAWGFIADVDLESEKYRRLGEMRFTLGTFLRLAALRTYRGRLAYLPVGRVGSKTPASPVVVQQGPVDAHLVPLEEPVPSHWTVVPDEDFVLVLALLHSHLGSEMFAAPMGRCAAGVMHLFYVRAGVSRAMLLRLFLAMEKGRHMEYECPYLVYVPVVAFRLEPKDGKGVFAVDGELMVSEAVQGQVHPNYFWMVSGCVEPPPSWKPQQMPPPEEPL
Outline: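 Single-point inhibitor test at 50 μM with 250 μM ATP. […] Activity is reported as % of control, where control (100%) is activity with sphingosine alone. n = 3, mean ± SD.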

Sphingosine kinase 1 [2] = biological target: T1, Sphingosine kinase 1; assay: Inhibition of recombinant sphingosine kinase 1 (unknown origin) expressed in HEK293 cells using sphingosine as substrate after 30 mins in presence of [gamma32P]-ATP
[3] = biological target: T2, Sphingosine kinase 2 (Homo sapiens) (UniProt Q9NRA0); assay: (§1) Inhibition of sphingosine kinase 2 (unknown origin) using sphingosine as substrate after 30 mins in presence of [gamma32P]-ATP
T2 sequence (whole entry): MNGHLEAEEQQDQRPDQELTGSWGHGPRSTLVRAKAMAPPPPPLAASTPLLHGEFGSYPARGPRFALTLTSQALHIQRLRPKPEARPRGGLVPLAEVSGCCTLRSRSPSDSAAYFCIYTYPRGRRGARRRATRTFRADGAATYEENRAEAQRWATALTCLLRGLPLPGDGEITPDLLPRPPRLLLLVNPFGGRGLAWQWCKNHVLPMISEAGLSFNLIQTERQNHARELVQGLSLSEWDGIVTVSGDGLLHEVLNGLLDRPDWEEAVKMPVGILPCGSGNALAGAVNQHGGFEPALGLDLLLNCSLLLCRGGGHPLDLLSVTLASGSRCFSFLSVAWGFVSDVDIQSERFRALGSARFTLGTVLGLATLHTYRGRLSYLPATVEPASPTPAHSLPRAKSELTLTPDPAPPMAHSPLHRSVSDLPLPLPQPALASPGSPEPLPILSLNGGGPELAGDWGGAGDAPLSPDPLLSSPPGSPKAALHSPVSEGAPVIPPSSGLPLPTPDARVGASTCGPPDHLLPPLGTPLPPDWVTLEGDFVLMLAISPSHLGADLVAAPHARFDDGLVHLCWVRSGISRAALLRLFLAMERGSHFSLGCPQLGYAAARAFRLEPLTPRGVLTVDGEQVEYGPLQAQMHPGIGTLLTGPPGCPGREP
Outline: (§2)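 Results are given as % of the sphingosine-only control, and IC50 was derived from the curve. n = 3, ± SD.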

Sphingosine kinase 2 = biological target: T3, Sphingosine kinase 2 (Homo sapiens, UniProt Q9NRA0); assay: as §1; outline: as §2
T3 sequence (Q9NRA0 whole entry): T2 sequence (whole entry)

[4] = biological target: T2, Sphingosine kinase 2 (Homo sapiens); assay: Inhibition of sphingosine kinase 2 (unknown origin) using sphingosine as substrate at 50 uM after 30 mins relative to control in presence of [gamma32P]-ATP
[5] = biological target: T2, Sphingosine kinase 2 (Homo sapiens); assay: Activity at sphingosine kinase 2 (unknown origin) at 50 uM after 30 mins in presence of [gamma32P]-ATP
Sphingosine kinase 1 [6] = biological target: T1, Sphingosine kinase 1; assay: Inhibition of recombinant sphingosine kinase 1 (unknown origin) expressed in HEK293 cells using sphingosine as substrate at 100 uM after 30 mins relative to control in presence of [gamma32P]-ATP
[7] = 100 uM, in the assay text read “at 100 uM” for “at 50 uM”

| inhibition (Sphingosine kinase 1 [1]) | Structure (SMILES) | also measured |
| --- | --- | --- |
| inactive | CCCCCCCCc1ccc(CCN2CCC(N=[N+]=[N-])CC2)cc1 | – |
| inactive | CCCCCCCCCCCCc1ccc(C(=O)N2CCC[C@H]2CO)cc1 | – |
| – | CCCCCCCCc1ccc(CCN2CCC[C@@H]2CO)cc1 | IC50 (Sphingosine kinase 1 [2]): 2.2 µM; inhibition (Sphingosine kinase 1 [2]): Dose-dependent effect; inhibition [3]: Dose-dependent effect; IC50 (Sphingosine kinase 2): 5.2 µM |
| inactive | CCCCc1cn(-c2ccc(CCN3CCCCC3)cc2)nn1 | – |
| inactive | CCCCCCCCc1ccc(C(=O)NCc2ccncc2)cc1 | – |
| Active | CCCCCCCCc1ccc(CN2CCC(O)CC2)cc1 | – |
| inactive | CCCCCc1cn(-c2ccc(CCN3CCCCC3)cc2)nn1 | – |
| – | CCCCCCCCc1ccc(CCN2CCC(=O)CC2)cc1 | inhibition ([4]; 50 uM): Active |
| inactive | Cc1ccc(CCN2CCC(N)CC2)cc1 | – |
| Active | CCCCCCCCc1cn(-c2ccc(CCN3CCC(O)CC3)cc2)nn1 | – |
| inactive | CCCCCCCCCCCCc1ccc(CCN2CCC(N)CC2)cc1 | – |
| – | CCCCCCCCc1ccc(CCN2CCC(N)CC2)cc1 | IC50 (Sphingosine kinase 1 [2]): 16.9 µM; inhibition (Sphingosine kinase 1 [2]): Dose-dependent effect |
| inactive | CCCCCCCCCCCCc1ccc(C(=O)N2CCC[C@@H]2CO)cc1 | – |
| inactive | CCCCCCCCc1ccc(CCc2cccnc2)cc1 | – |
| inactive | CCCCCCCCc1cn(-c2ccc(O)cc2)nn1 | – |
| inactive | Cc1ccc(CCN2CCC[C@@H]2CO)cc1 | – |
| inactive | CCCCc1cn(-c2ccc(CC[N+]3(C)CCCCC3)cc2)nn1 | inhibition ([4]; 50 uM): inactive |
| inactive | CCCCCCCCc1cn(-c2ccc(CCO)cc2)nn1 | – |

| inhibition (Sphingosine kinase 1 [1]) | Structure (SMILES) | also measured |
| --- | --- | --- |
| – | CCCCCCCCc1ccc(CCN2CCC[C@H]2CO)cc1 | Activity [5]: Active; inhibition [4, 7]: 45.7%; inhibition (Sphingosine kinase 1 [6]): 72.2% |
| Active | CCCCCCCCc1ccc(CCCN2CCC(O)CC2)cc1 | – |
| inactive | CCCCCCCCc1ccc(CCc2ccc[n+](C)c2)cc1 | inhibition ([4]; 50 uM): inactive |
| inactive | CCCCCc1cn(-c2ccc(CCN3CCC(O)CC3)cc2)nn1 | – |
| – | CCCCCCCCCCCCc1ccc(CCN2CCC[C@@H]2CO)cc1 | IC50 (Sphingosine kinase 1 [2]): 5.3 µM; inhibition (Sphingosine kinase 1 [2]): Dose-dependent effect; inhibition [3]: Dose-dependent effect; IC50 (Sphingosine kinase 2): 5 µM |
| inactive | Cc1ccc(CCN2CCC(N=[N+]=[N-])CC2)cc1 | – |
| inactive | CCCCCCCCc1ccc(-n2cc(-c3cccnc3)nn2)cc1 | – |
| inactive | CCCCCCCCCCCCc1ccc(C(=O)N2CCC(O)CC2)cc1 | – |
| – | CCCCCCCCCCCCc1ccc(CCN2CCC[C@H]2CO)cc1 | Activity [5]: Active; inhibition [4, 7]: 49.7%; inhibition (Sphingosine kinase 1 [6]): 49.9% |
| Active | CCCCCCCCc1ccc(CCCCN2CCC(O)CC2)cc1 | – |
| inactive | CCCCCCCCc1ccc(C(=O)Nc2ccc(O)cc2)cc1 | – |
| inactive | CCCCCc1cn(-c2ccc(CC[N+]3(C)CCCCC3)cc2)nn1 | inhibition ([4]; 50 uM): inactive |
| inactive | CCCCCCCCc1ccc(C[n+]2ccc(N3CCC(C)CC3)cc2)cc1 | inhibition ([4]; 50 uM): Active |
| inactive | CCCCCCCCc1ccc(C(=O)Nc2ccc(CCO)cc2)cc1 | – |
| inactive | CCCCCCCCc1cn(-c2ccc(CC[N+]3(C)CCCCC3)cc2)nn1 | inhibition ([4]; 50 uM): inactive |
| inactive | CCCCCCCCc1cn(-c2ccc(CCN3CCCCC3)cc2)nn1 | – |
| inactive | CCCCCCCCc1ccc(C(=O)N2CCC(O)CC2)cc1 | – |
| inactive | CCCCc1cn(-c2ccc(CCN3CCC(O)CC3)cc2)nn1 | – |

| Structure (SMILES) | inhibition (Sphingosine kinase 1 [1]) | also measured |
| --- | --- | --- |
| CCCCCCCCc1ccc(CCN2CC[C@H](O)C2)cc1 | Active | – |
| CCCCCCCCc1ccc(CCN2CCC(OC)CC2)cc1 | inactive | – |
| CCCCCCCCc1ccc(CCN2CCC(F)CC2)cc1 | inactive | – |
| Cc1ccc(CCN2CCC(O)CC2)cc1 | inactive | – |
| CCCCCCCCc1ccc(CCN2CC[C@@H](O)C2)cc1 | Active | – |
